Screening results: PubChem BioAssay, NMMLSC
This is a sample that favours compounds with a hit; in the whole collection about 2.3% have one here.
MEKK3 PB1 HTS: raises or lowers MEK5 binding to the human MEKK3 PB1 domain | binding response (% of control), % at 10 µM | hit rate 1.4% among 290,000 | bead-based flow cytometry, Alexa488-MEK5 binding to MEKK3; actives lie on both sides; 0 = blocked by unlabeled MEK5, 100 = vehicle | Q99759 | AID 1529;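 active = binding response more than 3 SD above or below the average of its plate-row segment, actives on both sides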;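 also: Alexa488 bead fluorescence after subtracting the streptavidin-only scavenger bead signal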
Target sequence (Q99759 whole entry, looked up, the tested form may be a part): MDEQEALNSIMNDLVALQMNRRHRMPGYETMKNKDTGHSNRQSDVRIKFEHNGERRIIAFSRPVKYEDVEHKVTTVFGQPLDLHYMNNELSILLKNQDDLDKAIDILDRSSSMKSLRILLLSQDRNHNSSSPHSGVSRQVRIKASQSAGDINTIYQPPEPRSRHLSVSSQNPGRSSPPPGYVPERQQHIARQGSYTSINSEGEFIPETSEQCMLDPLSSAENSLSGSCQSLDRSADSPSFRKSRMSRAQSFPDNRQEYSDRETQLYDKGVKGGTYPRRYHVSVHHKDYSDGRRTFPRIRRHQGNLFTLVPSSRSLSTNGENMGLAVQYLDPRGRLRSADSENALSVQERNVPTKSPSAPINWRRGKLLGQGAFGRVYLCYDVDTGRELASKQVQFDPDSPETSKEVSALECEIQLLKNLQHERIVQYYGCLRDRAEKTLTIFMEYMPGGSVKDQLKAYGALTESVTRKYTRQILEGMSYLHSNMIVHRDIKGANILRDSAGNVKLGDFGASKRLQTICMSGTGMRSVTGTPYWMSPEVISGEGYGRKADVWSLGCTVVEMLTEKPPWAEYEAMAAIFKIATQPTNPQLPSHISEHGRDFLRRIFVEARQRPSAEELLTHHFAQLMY
ABCB1 block: inhibitors of human ABCB1 transporter, ABCG2 counter-screen; P08183; CCRF-Adr cells, JC-1 efflux, flow cytometry; inhibition, % at 6.6 µM; hit rate 0.067% among 190,000; AID 1326; in the data active = inhibition above about 40%;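 also: higher value means more JC-1 retained so stronger ABCB1 efflux block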
MEKK2wt PB1 HTS: raises or lowers MEK5 binding to wildtype human MEKK2 PB1 domain; Q9Y2U5; bead flow cytometry, Alexa488-MEK5 binding to MEKK2 WT; actives lie on both sides; binding response (% of control), % at 10 µM; hit rate 1.1% among 290,000; in the data active = binding response below about 67% or above about 130%
ABCG2 inh: inhibitors of human ABCG2 transporter, ABCB1 counter-screen; hit rate 0.1% among 190,000; Q9UNQ0; IgMXP3 cells, JC-1 efflux, flow cytometry; inhibition, % at 6.6 µM;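 active = inhibition above 80%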
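Test system: ABCG2 IgMXP3 and barcoded ABCB1 CCRF-Adr cell mix; Schedule: cells with compound and JC-1, 10 min at 25 °C, rotating, no wash; Technique: flow cytometry of retained JC-1 fluorescence; Measure: % inhibition of efflux relative to nicardipine and DMSO; Controls: nicardipine high and DMSO low controls.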
MEKK2 mut-MEK5: signal of MEK5 binding to mutant human MEKK2 PB1 domain; AID 1530; bead flow cytometry, Alexa488-MEK5 binding to MEKK2 mutant; percent response, % at 10 µM; hit rate 0.35% among 290,000; in the data active = percent response above about 24%, passing the limit was not always enough
MEKK2wt confirm: raises or lowers MEK5 binding to wildtype human MEKK2, retest | shares compounds with MEKK3 PB1 HTS | bead flow cytometry, Alexa488-MEK5 binding to MEKK2 WT; actives lie on both sides | binding response (% of control), % at 10 µM | hit rate 2.4% among 5,900 | AID 1892; in the data active = binding response below about 16% or above about 210%; inactive = in between
MEKK2mut confirm: signal of MEK5 binding to mutant human MEKK2, retest. shares compounds with MEKK3 PB1 HTS. bead flow cytometry, Alexa488-MEK5 binding to MEKK2 mutant. percent response, % at 10 µM. hit rate 2% among 5,900. AID 1893; in the data active = percent response mostly above about 71%, no sharp cut-off; inactive = mostly below about 38%;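 also: higher means compound restores mutant binding toward wildtype level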
MEKK3-MEK5 inh: confirmation of inhibitors of MEK5 binding to human MEKK3 | hit rate 1.8% among 5,900 | binding response (% of control), % at 10 µM | shares compounds with MEKK3 PB1 HTS | bead flow cytometry, Alexa488-MEK5 binding to MEKK3; stronger effect = lower value;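 active = binding response below 72% of control, or above a set upper limit, though filed actives all read lower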
Numbers stand for hits; i = inactive; nt = not tested or not shown; [ ] = remark or other dose.

SMILES | MEKK3 PB1 HTS | ABCB1 block | MEKK2wt PB1 HTS | ABCG2 inh | MEKK2 mut-MEK5 | MEKK2wt confirm | MEKK2mut confirm | MEKK3-MEK5 inh
COc1ccc(C(OCC(O)CNC(C)c2ccccc2)c2ccc(OC)cc2)cc1 (configuration not stated) | i | nt | i | nt | i | nt | nt | nt
CCOC(=O)c1cc(-c2ccccc2)n(CCC(=O)N2CCN(c3ccccc3OC)CC2)c1C | i | i | i | i | i | nt | nt | nt
O=C(NC1CCCCC1)C(c1cccnc1)N(C(=O)c1csnn1)C1CCCC1 (configuration not stated) | i | i | i | i | i | nt | nt | nt
Cc1cc(=O)[nH]c(N/N=C/C2=C(N3CCOCC3)C(=C\c3ccc(Cl)cc3)/CC2)n1 | 135 | i | i | i | i | i | i | i
COc1ccc(CN2CCNC(=O)C2CC(=O)NCCc2nc(C)c(C)s2)cc1C (configuration not stated) | i | nt | i | nt | i | nt | nt | nt
CCCCCCCCCCCCCCCC[n+]1ccc(C(N)=O)cc1 | i | i | 139 | i | i | i | i | i
CCC1CCCCN1S(=O)(=O)c1ccc(C(=O)N(CCCN(C)C)c2nc3cc4c(cc3s2)OCO4)cc1 (configuration not stated) | i | nt | 156 | nt | 24 | i | i | i
CCOC(=O)Cn1nc(C)c(NC(=O)COc2cccc(Cl)c2)c1C | 132 | i | i | i | i | i | i | i
COc1ccc(NC(=S)N2CCCC2)cc1 | 59[inhibitor] | i | i | i | i | i | i | i
CC(C)[C@H](N[C@@H](C)c1ccccc1)c1c(O)ccc2ccccc12 | i | nt | i | nt | i | nt | nt | nt
CCCC(CCC)c1nc2ccncc2[nH]1 | i | i | i | i | i | nt | nt | nt
COc1ccc(C2=NS(=O)(=O)N(C)C(C(=O)Nc3ccc4c(c3)OCO4)=C2)cc1OC | i | nt | i | nt | i | nt | nt | nt
O=C(NCc1ccco1)C1CCN(S(=O)(=O)c2cccc([N+](=O)[O-])c2)CC1 | i | nt | i | nt | i | nt | nt | nt
COc1cc(C(CCN2CCCCC2)c2c(OC)cc(OC)c3c(-c4ccccc4)cc(=O)oc23)cc(OC)c1OC (configuration not stated) | i | nt | i | nt | i | nt | nt | nt
C/C=C/C=N/NC(=O)CN(c1ccc(Br)cc1)S(=O)(=O)c1ccccc1 | 149 | i | i | i | i | i | i | i
N=C1/C(=C/c2cccn2-c2ccc([N+](=O)[O-])cc2)C(=O)N=C2SC=CN12 | i | i | i | i | i | nt | nt | nt
O=C(C[n+]1cc(-c2ccccc2)n2c1CCCCC2)c1ccc(Cl)cc1 | i | i | 142 | i | i | i | i | i
Cn1c2ccccc2c(=O)c2ccc(-c3ccc4c(c3)OCO4)cc21 | i | nt | i | nt | i | nt | nt | nt
COc1ccc(S(=O)(=O)N2CCC(C(=O)NC3CCCCC3C)CC2)cc1 (configuration not stated) | i | nt | i | nt | i | nt | nt | nt
CN(C)c1ccc(/C=N\Nc2nc(-c3ccccc3)cc(=O)[nH]2)cc1 | 59[inhibitor] | i | i | i | i | i | i | i
CCCCN(C)CCNC(=O)c1ccc(Cn2c(=S)[nH]c3ccc(Br)cc3c2=O)cc1 | i | i | 171.0 | i | i | i | i | i
CC1(c2ccc(OC(F)F)cc2)NC(=O)N(CC(=O)Nc2ccc(OC(F)F)cc2)C1=O (configuration not stated) | i | nt | i | nt | i | nt | nt | nt
O=C(Nc1ccc2ccccc2c1)c1cc(F)c(F)cc1Cl | i | nt | i | nt | i | nt | nt | nt
CC(C)Cn1c(O)c(/C=C2\C=NN=C2c2ccccc2)sc1=S | 133 | i | i | i | i | i | i | i
CCN(CCCNC(=O)CCn1c(=O)[nH]c2ccccc2c1=O)c1ccccc1 | 34.0[inhibitor] | i | 44.0[inhibitor] | i | i | i | i | i
SMILES | MEKK3 PB1 HTS | ABCB1 block | MEKK2wt PB1 HTS | ABCG2 inh | MEKK2 mut-MEK5 | MEKK2wt confirm | MEKK2mut confirm | MEKK3-MEK5 inh
Cc1ccc(S(=O)(=O)N2CCC(C(=O)NCCN3CCCCCC3)CC2)cc1 | i | i | 170.0 | i | 34.0 | i | i | i
Cc1ccc(C(=O)N2CCC(N3CCC(C(=O)N4CCOCC4)CC3)CC2)cc1C | i | nt | i | nt | i | nt | nt | nt
Cc1nn(C)cc1CN1CCCC(C(=O)c2ccc(-c3ccccc3)c(F)c2)C1 (configuration not stated) | i | i | 147 | i | i | i | i | i
CCc1ccc(-c2nc(CS(=O)CC(=O)NC3CCCCCC3)c(C)o2)cc1 (configuration not stated) | i | nt | i | nt | i | nt | nt | nt
c1cc2nc(C34CC5CC(CC(C5)C3)C4)[nH]c2cn1 | 2.0[inhibitor] | i | 3.0[inhibitor] | i | i | i | i | i
CC1(c2nnc(-c3ccc(F)cc3)o2)CC(c2ccc(F)cc2)=NO1 (configuration not stated) | i | nt | i | nt | i | nt | nt | nt
Cc1cccc(C)c1OCC(=O)N=Nc1c(O)[nH]c2ccc(Br)cc12 | nt | i | nt | i | nt | nt | nt | nt
Cc1cc(/C=C2\NC(=S)N(C)C2=O)ccc1N1CCCC1 | i | i | i | i | i | nt | nt | nt
O=C(Nc1ccc2c(c1)OCO2)c1ccc([N+](=O)[O-])cc1[N+](=O)[O-] | i | nt | i | nt | i | nt | nt | nt
CCN1CCN(C(=O)C23CCC(C)(C(=O)C2Br)C3(C)C)CC1 (configuration not stated) | i | nt | i | nt | i | nt | nt | nt
Cn1c(CC(=O)Nc2ccc(F)cc2)c(Sc2ccccc2)c2ccccc21 | i | i | i | i | 54 | i | i | i
COc1ccc(-c2cc(C)no2)cc1S(=O)(=O)NCc1ccc(OC(C)C)cc1 | i | nt | i | nt | i | nt | nt | nt
O=C(NC1CCCC1)C(c1cccnc1)N(C(=O)c1csnn1)C1CCCC1 (configuration not stated) | 75.0[inhibitor] | i | i | i | i | i | i | i
Cc1ccccc1NC(=O)c1ccc(S(=O)(=O)N(C)C)cc1 | i | i | i | i | i | nt | nt | nt
CCCCN(CC)CCNC(=O)c1cc2c(-c3ccc(Cl)cc3)nn(C)c2s1 | i | nt | 198.0 | nt | 47.0 | i | 98.0 | i
CCN(CC)S(=O)(=O)c1ccc(-c2cc(C(=O)OC)sc2C(F)(F)F)cc1 | 130 | nt | i | nt | i | i | i | i
CCC(=O)Nc1ccc(C2=Nn3c(nnc3C(C)C)SC2)cc1 | i | nt | i | nt | i | nt | nt | nt
O=C1[C@@H]2[C@@H]3C[C@@H]([C@H]4ON=C(c5ccc(Cl)cc5Cl)[C@@H]34)[C@@H]2C(=O)N1C1CCCCC1 | 144 | i | i | i | i | i | i | i
Cn1cnnc1-c1cccc(NC(=O)c2cc(F)c(F)cc2Cl)c1 | 135 | i | i | i | i | i | i | i
CN(C)/C=N/c1nc2nccc(-c3ccccc3)n2n1 | 47.0[inhibitor] | i | i | i | i | i | i | i
C=CCOc1ccc(/C=N/N2C(=O)C(CC(=O)Nc3ccc(F)cc3F)SC2=NC)cc1 (configuration not stated) | 128 | i | i | i | i | i | i | i
CC(C)(C)C(=O)COC(=O)c1cc2ccccc2cc1O | 67[inhibitor] | i | i | i | i | i | i | i
O=c1c(N2CCOCC2)c(N2CCOCC2)c1=O | 42[inhibitor] | nt | i | nt | i | i | i | i
CC1CN(CCCCOc2ccc(C(C)C)cc2)CC(C)O1 (configuration not stated) | 2.0[inhibitor] | i | 2.0[inhibitor] | i | i | i | i | i
